Compound activity deposited in PubChem BioAssay by Sanford-Burnham Center for Chemical Genomics.
PfGluPho inh = PfG6PD (Plasmodium falciparum) enzyme inhibition; PfGluPho enzyme, NADPH resazurin-diaphorase fluorescence; inhibition, % at 20 µM; hit rate 0.78% among 350,000; AID 504690;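 active = inhibition reaching at least a set limit at 20 µM in the primary screen, cut at about 59% in these data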
Diaphorase inh = diaphorase inhibition or chemical oxidation counter-screen | diaphorase resazurin-to-resorufin fluorescence, NADH, 16 min; bacterial (C. kluyveri) enzyme, not human | inhibition, % at 20 µM | AID 1217 | hit rate 0.69% among 190,000;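 active = primary screen inhibition at 20 µM above a set limit, cut at about 50% in these data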
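Test system: bacterial diaphorase enzyme (C. kluyveri); Quantity: 0.14 U/mL diaphorase, enzyme working solution; Times: reaction incubation of 16 min at room temperature; Measured by: fluorescence of resorufin formed from resazurin, Ex 544/Em 590 nm; Benchmarks: positive control minus NADH, DMSO neutral control.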
G6PDH counter = counter-screen for G6PDH assay hits: L. mesenteroides G6PDH inhibition; Purified L. mesenteroides G6PDH, diaphorase/resazurin coupled fluorescence, 45 min; inhibition, % at 5 µM; hit rate 0.12% among 200,000; in the data active = inhibition above about 50%
HKDC1 inh = inhibitors of human hexokinase HKDC1; hit rate 0.16% among 340,000; Q2TB90; inhibition, % at 20 µM; recombinant HKDC1, G6PDH/diaphorase resazurin coupled fluorescence;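 active = inhibition above about 35% when tested at 20 µM, limit read from the data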
Target sequence (Q2TB90 whole entry, looked up): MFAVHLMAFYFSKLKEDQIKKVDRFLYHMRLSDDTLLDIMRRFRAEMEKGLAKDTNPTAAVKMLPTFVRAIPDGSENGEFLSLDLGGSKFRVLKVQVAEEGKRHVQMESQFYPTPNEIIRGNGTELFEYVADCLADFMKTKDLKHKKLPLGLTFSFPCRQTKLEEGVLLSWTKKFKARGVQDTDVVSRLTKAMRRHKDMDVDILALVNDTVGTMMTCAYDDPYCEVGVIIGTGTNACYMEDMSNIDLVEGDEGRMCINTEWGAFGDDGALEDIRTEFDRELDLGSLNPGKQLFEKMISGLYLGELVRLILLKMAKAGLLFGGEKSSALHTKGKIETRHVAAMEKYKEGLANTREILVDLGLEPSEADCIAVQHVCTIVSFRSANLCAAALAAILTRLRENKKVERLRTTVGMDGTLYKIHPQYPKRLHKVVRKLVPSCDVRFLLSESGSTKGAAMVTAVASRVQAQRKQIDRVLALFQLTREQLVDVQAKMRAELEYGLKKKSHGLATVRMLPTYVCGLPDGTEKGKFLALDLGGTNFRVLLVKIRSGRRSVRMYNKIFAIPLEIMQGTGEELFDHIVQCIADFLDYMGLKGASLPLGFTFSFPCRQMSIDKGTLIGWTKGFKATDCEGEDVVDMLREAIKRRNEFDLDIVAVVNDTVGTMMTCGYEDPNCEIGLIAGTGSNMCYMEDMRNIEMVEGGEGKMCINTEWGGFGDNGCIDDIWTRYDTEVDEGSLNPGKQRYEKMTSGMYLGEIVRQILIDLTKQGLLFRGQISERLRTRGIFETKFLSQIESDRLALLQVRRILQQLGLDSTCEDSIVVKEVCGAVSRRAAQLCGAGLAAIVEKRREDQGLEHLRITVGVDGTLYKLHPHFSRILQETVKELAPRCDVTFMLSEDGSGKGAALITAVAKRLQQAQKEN
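test system = in-house recombinant HK5 (HKDC1) enzyme | amount = HKDC1 at 5 µg/mL | control set = DMSO-enzyme wells negative, buffer-substituted wells positive | compound = one dose of 20 µM, 1% DMSO | schedule = reaction time 90 min, room temperature, protected from light | technique = resorufin fluorescence at 613 nm | reagent = glucose with 1 mM ATP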
HKDC1 act conf2 = HKDC1 (human) activation, single-dose confirmed; recombinant HKDC1, G6PDH/diaphorase resazurin fluorescence; active compounds read low; hit rate 14% among 740; AID 504708; inhibition, % at 20 µM; shares compounds with HKDC1 inh;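 active = inhibition at or below a set negative limit, negative inhibition meaning the enzyme was activated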
PfG6PD confirm = confirmation of Plasmodium falciparum G6PD inhibitors. shares compounds with PfGluPho inh. recombinant PfGluPho, NADPH-diaphorase-resazurin fluorescence. inhibition, % at 20 µM. hit rate 34% among 2,400. AID 504753;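 active = inhibition of at least 50% at 20 µM in any single replicate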
Diaphorase 10uM = inhibits diaphorase or oxidizes, flagging false PfG6PD hits. shares compounds with PfGluPho inh. diaphorase-coupled resazurin reduction, fluorescence, NADPH 10 uM. inhibition, % at 20 µM. hit rate 39% among 820;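 active = average inhibition reaching 50% or more with the compound at 20 µM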;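 note: resorufin red fluorescence formed as diaphorase reduces resazurin using NADPH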
Diaph ctr 30uM = diaphorase inhibition or oxidation at 30 uM NADPH; shares compounds with PfGluPho inh; inhibition, % at 20 µM; Diaphorase/resazurin coupled assay, resorufin fluorescence; hit rate 29% among 820;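 active = inhibition averaging 50% or more, tested at 20 µM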
Large screens that a line does not name were inactive (follow-up assays come after a bar, where shown). Shown are actives, neighbours in structure and some others; about 1.2% of the full set was active somewhere.

COCCNC(=O)c1c(N)n(Cc2ccco2)c2nc3ccccc3nc12	PfGluPho inh 60 | PfG6PD confirm inactive
O=C1C=C(N2CC2)c2ccccc2C1=O	PfGluPho inh 100 (no result: Diaphorase inh, G6PDH counter, HKDC1 inh) | PfG6PD confirm 72 | Diaphorase 10uM 54 | Diaph ctr 30uM 63
C=CCNC(=O)c1c(N)n(Cc2ccco2)c2nc3ccccc3nc12	none
O=C1NC(=S)NC(=O)C1=Cc1c(Cl)cccc1Cl	none (no result: Diaphorase inh, G6PDH counter)
NS(=O)(=O)c1ccc(-c2ccc(C=C3C(=O)NC(=O)NC3=O)o2)cc1	PfGluPho inh 78 (no result: Diaphorase inh, G6PDH counter) | PfG6PD confirm 80 | Diaphorase 10uM inactive | Diaph ctr 30uM inactive
C[C@H]1[C@@H](c2ccccc2)O[C@@H](c2ccccc2Br)N1C	none (no result: Diaphorase inh, G6PDH counter)
CN1CCc2cc3c(c4c2C1Cc1ccccc1-4)OCO3 (centres undefined)	PfGluPho inh 89 (no result: Diaphorase inh, G6PDH counter) | HKDC1 act conf2 inactive | PfG6PD confirm inactive
CC(C)Nc1ccc(Nc2ccccc2)cc1	PfGluPho inh 106 (no result: Diaphorase inh, G6PDH counter) | PfG6PD confirm 52 | Diaphorase 10uM inactive | Diaph ctr 30uM inactive
CC(Cc1ccccc1)N1Cc2ccccc2C1 (centres undefined)	none (no result: Diaphorase inh, G6PDH counter)
COC(=O)C1=C(c2cccc(OC)c2OC)C[C@@H]2CC[C@H]1N2C(=O)N1CCCC1	none (no result: Diaphorase inh, G6PDH counter)
O=C1NC(=S)NC(=O)C1=Cc1ccc(Br)s1	PfGluPho inh 65 (no result: Diaphorase inh, G6PDH counter) | PfG6PD confirm 84 | Diaphorase 10uM inactive | Diaph ctr 30uM inactive
c1ccc(Nc2ccc3ccccc3c2)cc1	none (no result: Diaphorase inh, G6PDH counter)
Oc1cc(O)cc(/C=C/c2ccc(O)cc2O)c1	none (no result: Diaphorase inh, G6PDH counter)
CC(=O)Nc1ccc(S(=O)(=O)N2Cc3cnnn3-c3ccccc3C2C#N)cc1 (centres undefined)	none (no result: Diaphorase inh, G6PDH counter)
CCCN1CCc2cc(O)cc3c2[C@H]1Cc1ccc(O)c(O)c1-3	PfGluPho inh 86 (no result: Diaphorase inh, G6PDH counter) | PfG6PD confirm 77 | Diaphorase 10uM inactive | Diaph ctr 30uM inactive
CC(=O)n1cc(C=C2C(=O)NC(=O)NC2=O)c2ccccc21	PfGluPho inh 66 (no result: Diaphorase inh, G6PDH counter) | PfG6PD confirm inactive
COc1cccc(OCc2cc(C(=O)N3C[C@H]4C[C@@H](C3)c3cccc(=O)n3C4)no2)c1	none (no result: Diaphorase inh, G6PDH counter)
Nc1cc(Cl)cc(Cl)c1	none (no result: Diaphorase inh, G6PDH counter)
CC1(C)OC1COc1c2occc2cc2ccc(=O)oc12 (centres undefined)	none
O=C1NC(=O)C(=Cc2ccc(-c3ccccc3[N+](=O)[O-])o2)C(=O)N1	PfGluPho inh 88 (no result: Diaphorase inh, G6PDH counter) | PfG6PD confirm 76 | Diaphorase 10uM inactive | Diaph ctr 30uM inactive
O=C1NC(=O)C(=Cc2ccc(-c3cc(Cl)ccc3[N+](=O)[O-])o2)C(=O)N1	PfGluPho inh 69 | PfG6PD confirm inactive
Cc1ccc2c(c1)C1C[N+](C)(CC(=O)c3ccc(Cl)cc3Cl)CCC1N2C(=O)c1ccc(F)cc1 (centres undefined)	none (no result: Diaphorase inh, G6PDH counter)
CC1=C(O)C(=O)C=C2C1=CC=C1C2(C)CCC2(C)C3CC(C)(C(=O)O)CCC3(C)CCC12C (centres undefined)	PfGluPho inh 81 (no result: Diaphorase inh, G6PDH counter) | PfG6PD confirm 71 | Diaphorase 10uM inactive | Diaph ctr 30uM inactive
COc1cc(/C=C/c2nc3ccccc3c(=O)n2-c2ccccc2O)ccc1O	PfGluPho inh 84 (no result: Diaphorase inh, G6PDH counter) | PfG6PD confirm inactive
CC(C)=CCOc1c2occc2cc2ccc(=O)oc12	PfGluPho inh 68 | PfG6PD confirm inactive
COc1ccc(CNCCc2ccc(Cl)cc2)c(OC)c1OC	none (no result: Diaphorase inh, G6PDH counter)
O=C1NC(=O)C(=Cc2csc3ccccc23)C(=O)N1	PfGluPho inh 65 (no result: Diaphorase inh, G6PDH counter) | PfG6PD confirm inactive
O=C1NC(=O)C(=Cc2ccc(SC3CCCCC3)o2)C(=O)N1	none
COc1cc(/C=C/c2nc3ccccc3c(=O)n2-c2cccc(O)c2)ccc1O	none (no result: Diaphorase inh, G6PDH counter)
O=C(c1ccccc1F)N1C[C@H]2C[C@@H](C1)c1cccc(=O)n1C2	none (no result: Diaphorase inh, G6PDH counter)
COC(=O)[C@@H]1[C@@H](C(=O)OC)C2(c3ccccc3-c3ccccc32)N(c2ccc(Cl)cc2)N1C#N	HKDC1 inh 62 | HKDC1 act conf2 inactive
c1ccc2sc(C3CCNCC3)nc2c1	none (no result: Diaphorase inh, G6PDH counter)
CNC(=O)Oc1ccc(-c2cn3cc(Cl)ccc3n2)cc1	PfGluPho inh 68 | PfG6PD confirm inactive
CN1CCc2cc(O)cc3c2[C@H]1Cc1ccc(O)c(O)c1-3	PfGluPho inh 86 (no result: Diaphorase inh, G6PDH counter) | PfG6PD confirm 83 | Diaphorase 10uM inactive | Diaph ctr 30uM inactive
O=c1[nH]sc2cc(F)ccc12	PfGluPho inh 63 | PfG6PD confirm 53 | Diaphorase 10uM inactive | Diaph ctr 30uM inactive
CNS(=O)(=O)c1ccc(-c2ccc(C=C3C(=O)NC(=O)NC3=O)o2)cc1	PfGluPho inh 81 (no result: Diaphorase inh, G6PDH counter) | PfG6PD confirm 55 | Diaphorase 10uM inactive | Diaph ctr 30uM inactive
COc1cc2c(cc1O)C[C@H]1c3c(cc(O)c(OC)c3-2)CCN1C	none (no result: Diaphorase inh, G6PDH counter)
